Source: publication PMC7672428 (Nucleic Acids Research, 2020)

What was measured:
[1] = target: Ku70/80 (Homo sapiens, UniProt P12956+P13010); test: Electrophoretic mobility shift assay; type: binding
How it was run: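 Purified Ku pre-incubated with varying concentrations of test compound, then added to 5′-[32P]-labeled 30-bp duplex DNA made by annealing a labeled strand to its complement. Incubated 30 min at 25°C, resolved on a 6% non-denaturing polyacrylamide gel, then phosphorimaged and quantified. Triplicate titrations, IC50 from fitted binding curves.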

[2] = target: DNA-PK (Homo sapiens, UniProt P12956+P13010); test: DNA-PK phosphoryl-transferase kinase assay with p53 peptide substrate; type: biochemical
DNA-PK, sequence (P12956 whole entry): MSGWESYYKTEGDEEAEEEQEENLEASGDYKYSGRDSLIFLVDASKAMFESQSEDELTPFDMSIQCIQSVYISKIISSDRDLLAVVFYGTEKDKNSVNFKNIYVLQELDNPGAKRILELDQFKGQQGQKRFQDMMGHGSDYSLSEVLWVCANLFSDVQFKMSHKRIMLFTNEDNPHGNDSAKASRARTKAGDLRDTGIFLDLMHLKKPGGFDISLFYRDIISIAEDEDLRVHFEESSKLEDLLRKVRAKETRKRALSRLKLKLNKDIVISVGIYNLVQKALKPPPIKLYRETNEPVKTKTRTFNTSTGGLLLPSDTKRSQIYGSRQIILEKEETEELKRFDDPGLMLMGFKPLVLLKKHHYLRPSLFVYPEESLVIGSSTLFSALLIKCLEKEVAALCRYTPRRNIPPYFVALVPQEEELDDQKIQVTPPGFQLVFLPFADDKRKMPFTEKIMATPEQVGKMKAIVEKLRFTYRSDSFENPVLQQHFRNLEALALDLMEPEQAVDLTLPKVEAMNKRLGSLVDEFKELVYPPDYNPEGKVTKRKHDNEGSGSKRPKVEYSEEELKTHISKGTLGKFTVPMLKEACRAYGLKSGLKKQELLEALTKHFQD
DNA-PK, sequence (P13010 whole entry): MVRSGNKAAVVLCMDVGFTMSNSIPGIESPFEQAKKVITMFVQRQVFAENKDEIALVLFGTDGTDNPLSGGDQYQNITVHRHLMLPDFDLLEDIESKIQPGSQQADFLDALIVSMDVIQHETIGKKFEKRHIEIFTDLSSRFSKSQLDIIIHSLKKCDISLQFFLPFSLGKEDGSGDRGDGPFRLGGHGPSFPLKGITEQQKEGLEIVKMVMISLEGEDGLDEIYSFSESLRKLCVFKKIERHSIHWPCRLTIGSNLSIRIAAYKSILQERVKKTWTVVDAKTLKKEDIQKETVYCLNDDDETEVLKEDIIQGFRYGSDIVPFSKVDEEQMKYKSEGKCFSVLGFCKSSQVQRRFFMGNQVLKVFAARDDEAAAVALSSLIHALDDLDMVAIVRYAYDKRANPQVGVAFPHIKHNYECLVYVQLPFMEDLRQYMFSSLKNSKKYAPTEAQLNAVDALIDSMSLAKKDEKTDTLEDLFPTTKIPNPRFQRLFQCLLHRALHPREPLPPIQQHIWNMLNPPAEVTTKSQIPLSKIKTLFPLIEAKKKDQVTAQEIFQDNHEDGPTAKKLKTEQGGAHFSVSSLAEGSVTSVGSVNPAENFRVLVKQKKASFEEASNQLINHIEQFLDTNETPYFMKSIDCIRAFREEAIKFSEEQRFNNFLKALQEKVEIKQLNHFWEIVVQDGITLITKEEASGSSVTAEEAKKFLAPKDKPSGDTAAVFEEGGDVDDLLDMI
How it was run: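 DNA-PKcs purified from HeLa or HEK 293 cells and combined with Ku; test compound pre-incubated with the enzyme 15 min. Reaction started with ATP, unlabeled 30-bp duplex DNA and synthetic p53-based peptide. [32P] transfer run at 37°C for 15 min, stopped with 30% acetic acid, spotted on P81 filters and washed. Read by phosphorimaging. Triplicate titrations, IC50 from fitted binding curves.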

[3] = test system: Ku80-null mouse embryo fibroblasts (MEF); test: CCK-8 cell viability, Ku80-null MEF; type: cell-based
How it was run: (§1)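 Ku80-wt and Ku80-null MEFs in RPMI with 10% FBS, 5 × 10^3 per well, grown 24 h before treatment. Exposed 48 h in Opti-MEM to vehicle or 20 μM test compound, concurrently with indicated bleomycin concentrations (or compound alone), 1% DMSO constant. CCK-8 about 2 h, A450 read; percent viability relative to vehicle controls. Mean and SEM of triplicates.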

[4] = test system: Ku80-wt mouse embryo fibroblasts (MEF); test: CCK-8 cell viability, wild type MEF; type: cell-based; conditions: 20 μM
How it was run: as §1

[5] = Solubility and stability; type: physicochemical
[6] = test system: DNA-PKcs p-S2056 in H460 cells; test: Immunofluorescence of DNA-PKcs p-S2056 after Bleomycin; type: cell-based; conditions: 20 μM, concurrent or 1-2 h pre-incubation, 10 μM Bleomycin 1 h
How it was run: (§2)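 H460 cells on coverslips overnight, then 10 μM bleomycin for 1 h at 37 °C with 20 μM test compound, given concurrently or after 1 or 2 h preincubation; controls in 1% DMSO. Fixed in 4% PFA, permeabilised in 0.1% Triton, blocked. Stained with anti-p-DNA-PKcs S2056 and anti-γH2AX S139 (1:200, overnight 4 °C), plus DAPI. Fiji scored p-S2056 intensity and γH2AX foci over 200 cells; median, unpaired t-test.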

[7] = target: MELK kinase (Homo sapiens, UniProt Q14680); test: Kinase screen; type: biochemical; conditions: 2.5 μM
MELK kinase, sequence (Q14680 whole entry): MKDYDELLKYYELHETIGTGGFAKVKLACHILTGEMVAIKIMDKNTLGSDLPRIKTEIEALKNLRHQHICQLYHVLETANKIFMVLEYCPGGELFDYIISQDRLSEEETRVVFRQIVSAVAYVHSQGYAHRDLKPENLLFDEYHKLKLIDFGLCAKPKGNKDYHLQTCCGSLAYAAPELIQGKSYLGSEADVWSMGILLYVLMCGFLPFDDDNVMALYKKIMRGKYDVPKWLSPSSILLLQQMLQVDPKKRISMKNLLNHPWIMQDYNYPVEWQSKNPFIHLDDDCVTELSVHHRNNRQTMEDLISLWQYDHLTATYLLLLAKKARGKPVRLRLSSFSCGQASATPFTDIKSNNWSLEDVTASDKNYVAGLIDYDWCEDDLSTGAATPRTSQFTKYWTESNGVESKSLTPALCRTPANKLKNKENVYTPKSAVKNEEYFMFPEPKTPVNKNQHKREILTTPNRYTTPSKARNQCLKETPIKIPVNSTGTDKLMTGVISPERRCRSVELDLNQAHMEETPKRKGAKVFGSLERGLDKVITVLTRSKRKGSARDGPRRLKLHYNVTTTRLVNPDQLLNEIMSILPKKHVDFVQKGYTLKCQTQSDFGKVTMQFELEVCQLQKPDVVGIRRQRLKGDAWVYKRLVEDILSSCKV
How it was run: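 Panel of 24 kinases, each with its own substrate, run in triplicate with or without 2.5 μM test compound using ADP-Glo. After ATP depletion, generated ADP was read by coupled luciferase luminescence. Percent activity remaining, or inhibition, calculated relative to DMSO vehicle controls.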

[8] = test system: H460 cells; test: CRISPR/Cas9 HDR-mediated gene insertion at EMX1; type: cell-based; conditions: 20 μM
How it was run: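 Donor carrying GFP and a puromycin-resistance gene, flanked by 800 bp homology arms to an EMX1 CRISPR cut site, co-transfected into H460 cells with EMX1 gRNA and Cas9 plasmids, with vehicle or 20 μM test compound. Junctional PCR on genomic DNA scored precise homologous integration among puromycin-resistant clones.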

[9] = target: Ku protein (Homo sapiens, UniProt P12956+P13010); test: Thermal-shift assay; type: binding
Ku protein, sequence (P12956 whole entry): as the sequence (P12956 whole entry) above
Ku protein, sequence (P13010 whole entry): as the sequence (P13010 whole entry) above
How it was run: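 Purified Ku70/80 (baculovirus-infected Sf9 cells) mixed with DMSO vehicle or a fixed test-compound concentration, then split into aliquots. Aliquots heated 3 min at a range of temperatures, cooled to 4 °C and spun at 12,000 × g for 20 min. Soluble Ku70 detected by SDS-PAGE western blot with chemiluminescence. Band intensities normalised to the 40 °C point, fit to a 4-parameter sigmoid, giving T1/2.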

[10] = test system: γ-H2AX in H460 cells; test: Immunofluorescence of γ-H2AX after Bleomycin; type: cell-based; conditions: 20 μM, 10 μM Bleomycin 1 h
How it was run: as §2

[11] = test system: H460 cells; test: CCK-8 cell viability with etoposide; type: cell-based; conditions: 20 μM, 48 h
How it was run: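 H460 cells in RPMI with 10% FBS, plated at 5 × 10^3 per well and grown 24 h. Treated 48 h in Opti-MEM with 20 μM test compound or vehicle plus indicated etoposide concentrations, DMSO held at 1%. CCK-8 added for about 2 h, then A450 read; percent viability taken relative to vehicle-treated controls. Mean and SEM of triplicates.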

Ku70/80, sequence (P12956 whole entry): as the sequence (P12956 whole entry) above
Ku70/80, sequence (P13010 whole entry): as the sequence (P13010 whole entry) above

Compound: O=c1cc(N2CCOCC2)oc2c(-c3cccc4c3sc3ccccc34)cccc12 [NU7441, reference compound]
- impact on Ku–DNA binding activity [1]: no impact

Compound: COc1cccc(NC(=O)c2cc(-c3ccc(/C=C4\C(=O)N(c5cccc(C(=O)O)c5)N=C4C)o3)ccc2Cl)c1 [compound 68]
- IC50 [2]: 3120 ± 700 nM
- fold increase in Ku–DNA binding inhibitory activity ([1]; on incorporation of 3-methoxyphenyl amide into X80): 4 fold
- sensitivity to Bleomycin induced by compound, Ku80-null cells ([3]; 20 μM, concurrent 48 h with Bleomycin): no significant increase in sensitivity
- sensitivity to Bleomycin induced by compound, wild type cells ([4]; concurrent 48 h with Bleomycin): increased sensitivity
- reduction in survival, single agent ([4]; preliminary single agent experiments): < 10%
- solubility compared to 5102 and 5135 [5]: significant increase in solubility

Compound: COc1cccc(NC(=O)c2cc(-c3ccc(CC4C(=O)N(c5cccc(C(=O)O)c5)N=C4C)o3)ccc2Cl)c1 (stereo not drawn) [compound 149]
- IC50 [2]: 500 ± 30 nM
- IC50 [1]: 3720 ± 1500 nM

Compound: COc1cccc(NC(=O)c2cc(-c3ccc(CC4C(=O)N(c5cccc(-c6nnn[nH]6)c5)N=C4C)o3)ccc2Cl)c1 (stereo not drawn) [compound 245]
- IC50 [2]: 240 ± 15 nM
- DNA-PKcs Ser 2056 phosphorylation in cells [6]: reduced Ser 2056 phosphorylation
- IC50 [1]: 1990 ± 900 nM
- inhibition of MELK kinase [7]: moderate inhibition
- Insertion efficiency (%) [8]: 80%
- shift in Tm of Ku ([9]; vs vehicle Tm of 50°C): 6 °C
- Tm of Ku ([9]; with compound): 56 °C
- γ-H2AX (DDR) [10]: inhibition of the DDR

Compound: COc1cccc(NC(=O)c2cc(-c3ccc(CC4C(=O)N(c5cccc(C(=O)O)c5)N=C4C(F)(F)F)o3)ccc2Cl)c1 (stereo not drawn) [compound 322]
- IC50 [2]: 110 ± 20 nM
- IC50 [1]: 2660 ± 300 nM
- sensitization to etoposide [11]: Sensitization to etoposide

Compound: Bleomycin [reference compound]
- increased sensitivity of Ku80-null cells compared to wt MEFs ([3]; 48 h, CCK-8): ~6 fold
